{"source": "ChEMBL document CHEMBL3525931", "about": "“Stereoselective interaction of pantoprazole with ABCG2. II. In vitro flux analysis” (Drug Metab Dispos, 2012)", "key": {"[1]": {"target": "T1, Broad substrate specificity ATP-binding cassette transporter ABCG2 (Rattus norvegicus, UniProt Q80W57)", "T1 sequence (Q80W57 whole entry)": "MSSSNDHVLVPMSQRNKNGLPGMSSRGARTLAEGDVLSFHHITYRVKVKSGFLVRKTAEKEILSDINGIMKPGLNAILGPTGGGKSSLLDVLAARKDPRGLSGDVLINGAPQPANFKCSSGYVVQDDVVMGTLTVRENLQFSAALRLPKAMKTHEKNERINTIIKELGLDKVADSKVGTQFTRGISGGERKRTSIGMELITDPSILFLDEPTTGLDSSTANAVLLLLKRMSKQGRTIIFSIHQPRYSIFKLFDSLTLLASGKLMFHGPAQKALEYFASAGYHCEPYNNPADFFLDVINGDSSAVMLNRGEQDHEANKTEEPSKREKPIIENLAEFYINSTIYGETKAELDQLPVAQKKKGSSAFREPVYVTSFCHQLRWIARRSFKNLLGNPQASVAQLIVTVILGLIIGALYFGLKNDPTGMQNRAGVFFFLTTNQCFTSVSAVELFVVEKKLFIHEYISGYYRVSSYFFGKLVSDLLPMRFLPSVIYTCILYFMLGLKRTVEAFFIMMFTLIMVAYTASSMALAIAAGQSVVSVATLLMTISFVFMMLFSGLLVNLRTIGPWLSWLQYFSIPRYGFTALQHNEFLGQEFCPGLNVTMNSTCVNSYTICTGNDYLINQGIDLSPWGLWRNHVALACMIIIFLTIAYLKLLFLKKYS", "assay": "Observed permeability in MDCK2 cells expressing rat ABCG2 assessed as ABCG2-mediated apical to basolateral transport at 50 uM after 0.5 to 1 hrs by HPLC method", "format": "ADME, cell-based", "settings": "mdck-ii", "how_it_was_run": "(§1)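 Mock (empty pcDNA3.1) or rat Abcg2/human ABCG2-transfected MDCKII, G418-selected, seeded on 3.0-μm Transwell filters at 1.0×10^6 cells/well, grown 4 days to TEER >200 Ω·cm². Single isomer loaded apical or basolateral in serum-free Opti-MEM I with 0.2 μCi/ml [3H]mannitol, 37°C 5% CO2. Receiver sampled at 0.5 and 1 h. Quantified by HPLC-UV 290 nm. Permeability = initial rate/(area × donor concentration). Efflux ratio = B→A rate / A→B rate. n = 3, mean ± S.D.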"}, "ABCG2 [2]": {"target": "T2, ABCG2 (Rattus norvegicus, UniProt Q80W57)", "T2 sequence (Q80W57 whole entry)": "T1 sequence (Q80W57 whole entry)", "assay": "Asymmetry efflux ratio in MDCK2 cells expressing rat ABCG2 assessed as ABCG2-mediated drug transport ratio at 3 uM after 0.5 to 1 hrs by HPLC method", "format": "ADME, cell-based", "how_it_was_run": "as §1"}, "[3]": {"target": "T3, Broad substrate specificity ATP-binding cassette transporter ABCG2 (Homo sapiens, UniProt Q9UNQ0)", "T3 sequence (Q9UNQ0 whole entry)": "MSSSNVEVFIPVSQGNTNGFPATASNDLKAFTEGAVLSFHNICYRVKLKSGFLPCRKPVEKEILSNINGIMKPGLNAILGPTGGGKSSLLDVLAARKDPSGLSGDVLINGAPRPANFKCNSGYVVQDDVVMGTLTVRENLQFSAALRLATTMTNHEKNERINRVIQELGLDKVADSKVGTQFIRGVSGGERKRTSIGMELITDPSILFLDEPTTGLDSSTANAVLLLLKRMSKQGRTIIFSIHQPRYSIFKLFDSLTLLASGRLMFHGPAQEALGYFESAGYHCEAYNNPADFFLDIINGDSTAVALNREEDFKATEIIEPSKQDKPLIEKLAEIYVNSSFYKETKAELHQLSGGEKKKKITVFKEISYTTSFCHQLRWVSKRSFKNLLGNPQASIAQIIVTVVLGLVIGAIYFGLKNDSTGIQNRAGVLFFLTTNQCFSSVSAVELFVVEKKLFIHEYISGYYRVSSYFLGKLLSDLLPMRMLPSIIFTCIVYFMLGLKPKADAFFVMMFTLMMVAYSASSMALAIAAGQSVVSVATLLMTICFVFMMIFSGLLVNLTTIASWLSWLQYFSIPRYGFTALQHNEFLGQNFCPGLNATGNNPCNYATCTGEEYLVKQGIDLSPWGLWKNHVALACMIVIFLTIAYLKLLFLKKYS", "assay": "Observed permeability in MDCK2 cells expressing human ABCG2 assessed as ABCG2-mediated basolateral to apical transport at 10 uM after 0.5 to 1 hrs by HPLC method", "format": "ADME, cell-based", "settings": "mdck-ii", "how_it_was_run": "as §1"}, "ABCG2 [4]": {"target": "T4, ABCG2 (Homo sapiens, UniProt Q9UNQ0)", "T4 sequence (Q9UNQ0 whole entry)": "T3 sequence (Q9UNQ0 whole entry)", "assay": "Asymmetry efflux ratio in MDCK2 cells expressing human ABCG2 assessed as ABCG2-mediated drug transport ratio at 200 uM after 0.5 to 1 hrs by HPLC method", "format": "ADME, cell-based", "how_it_was_run": "as §1"}, "[5]": {"assay": "Observed permeability in MDCK2 cells assessed as apical to basolateral transport at 3 to 200 uM after 0.5 to 1 hrs by HPLC method", "format": "ADME, cell-based, Canis lupus familiaris", "settings": "dog, mdck-ii", "how_it_was_run": "as §1"}, "[6]": {"target": "T1, Broad substrate specificity ATP-binding cassette transporter ABCG2", "assay": "Observed permeability in MDCK2 cells expressing rat ABCG2 assessed as ABCG2-mediated basolateral to apical transport at 50 uM after 0.5 to 1 hrs by HPLC method", "format": "ADME, cell-based", "settings": "mdck-ii", "how_it_was_run": "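rAbcg2-transfected MDCKII monolayers seeded at 1.0×10^6 cells/well on 3.0-μm filters, grown 4 days to TEER >200 Ω·cm². Serum-free Opti-MEM I on both sides. Individual PAN isomer plus 0.2 μCi/ml [3H]mannitol loaded basolaterally, 37°C, 5% CO2. Receiver sampled at 0.5 and 1 h, PAN quantified by HPLC-UV 290 nm. P_obs = initial transfer rate/(area × initial donor concentration). Mean ± S.D., n = 3.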"}, "[7]": {"assay": "Asymmetry efflux ratio in MDCK2 cells assessed as drug transport ratio at 30 uM after 0.5 to 1 hrs by HPLC method", "format": "ADME, cell-based, Canis lupus familiaris, MDCK-II", "settings": "dog, MDCK", "how_it_was_run": "as §1"}, "ABCG2 [8]": {"target": "T4, ABCG2", "assay": "Asymmetry efflux ratio in MDCK2 cells expressing human ABCG2 assessed as ABCG2-mediated drug transport ratio at 3 uM after 0.5 to 1 hrs by HPLC method", "format": "ADME, cell-based", "how_it_was_run": "as §1"}, "ABCG2 [9]": {"target": "T4, ABCG2", "assay": "Asymmetry efflux ratio in MDCK2 cells expressing human ABCG2 assessed as ABCG2-mediated drug transport ratio at 10 uM after 0.5 to 1 hrs by HPLC method", "format": "ADME, cell-based", "how_it_was_run": "as §1"}, "ABCG2 [10]": {"target": "T2, ABCG2", "assay": "Asymmetry efflux ratio in MDCK2 cells expressing rat ABCG2 assessed as ABCG2-mediated drug transport ratio at 200 uM after 0.5 to 1 hrs by HPLC method", "format": "ADME, cell-based", "how_it_was_run": "as §1"}, "[11]": {"target": "T3, Broad substrate specificity ATP-binding cassette transporter ABCG2", "assay": "Observed permeability in MDCK2 cells expressing human ABCG2 assessed as ABCG2-mediated apical to basolateral transport at 30 uM after 0.5 to 1 hrs by HPLC method", "format": "ADME, cell-based", "settings": "mdck-ii", "how_it_was_run": "as §1"}, "[12]": {"assay": "Asymmetry efflux ratio in MDCK2 cells assessed as drug transport ratio at 10 uM after 0.5 to 1 hrs by HPLC method", "format": "ADME, cell-based, Canis lupus familiaris, MDCK-II", "settings": "dog, MDCK", "how_it_was_run": "as §1"}, "ABCG2 [13]": {"target": "T2, ABCG2", "assay": "Asymmetry efflux ratio in MDCK2 cells expressing rat ABCG2 assessed as ABCG2-mediated drug transport ratio at 30 uM after 0.5 to 1 hrs by HPLC method", "format": "ADME, cell-based", "how_it_was_run": "as §1"}, "[14]": {"target": "T3, Broad substrate specificity ATP-binding cassette transporter ABCG2", "assay": "Observed permeability in MDCK2 cells expressing human ABCG2 assessed as ABCG2-mediated apical to basolateral transport at 200 uM after 0.5 to 1 hrs by HPLC method", "format": "ADME, cell-based", "settings": "mdck-ii", "how_it_was_run": "as §1"}, "[15]": {"assay": "Asymmetry efflux ratio in MDCK2 cells assessed as drug transport ratio at 200 uM after 0.5 to 1 hrs by HPLC method", "format": "ADME, cell-based, Canis lupus familiaris, MDCK-II", "settings": "dog, MDCK", "how_it_was_run": "as §1"}, "[16]": {"assay": "Observed permeability in MDCK2 cells assessed as apical to basolateral transport at 3 uM after 0.5 to 1 hrs by HPLC method", "format": "ADME, cell-based, Canis lupus familiaris", "settings": "dog, mdck-ii", "how_it_was_run": "as §1"}}, "data": [{"smiles": "COc1ccnc(C[S@@+]([O-])c2nc3cc(OC(F)F)ccc3[nH]2)c1OC", "values": [{"measurement": "Papp", "setting": "[1]", "result": 79.1, "unit": "uL/hr/cm2"}, {"measurement": "efflux ratio at 3 µM", "setting": "ABCG2 [2]", "result": 18.7}, {"measurement": "Papp", "setting": "[3]", "result": 246, "unit": "uL/hr/cm2"}, {"measurement": "efflux ratio at 200 µM", "setting": "ABCG2 [4]", "result": 1.42}, {"measurement": "Papp", "setting": "[5]", "result": 121, "unit": "uL/hr/cm2"}, {"measurement": "Papp", "setting": "[6]", "result": 194, "unit": "uL/hr/cm2"}, {"measurement": "efflux ratio at 30 µM", "setting": "[7]", "result": 1.06}, {"measurement": "efflux ratio at 3 µM", "setting": "ABCG2 [8]", "result": 8.61}, {"measurement": "efflux ratio at 10 µM", "setting": "ABCG2 [9]", "result": 5.81}, {"measurement": "efflux ratio at 200 µM", "setting": "ABCG2 [10]", "result": 1.29}, {"measurement": "Papp", "setting": "[11]", "result": 43.6, "unit": "uL/hr/cm2"}, {"measurement": "efflux ratio at 10 µM", "setting": "[12]", "result": 1.07}, {"measurement": "efflux ratio at 30 µM", "setting": "ABCG2 [13]", "result": 6.16}, {"measurement": "Papp", "setting": "[14]", "result": 126, "unit": "uL/hr/cm2"}, {"measurement": "efflux ratio at 200 µM", "setting": "[15]", "result": 0.98}, {"measurement": "Papp", "setting": "[16]", "result": 116, "unit": "uL/hr/cm2"}]}, {"smiles": "COc1ccnc(C[S@+]([O-])c2nc3cc(OC(F)F)ccc3[nH]2)c1OC", "values": [{"measurement": "Papp", "setting": "[1]", "result": 109, "unit": "uL/hr/cm2"}, {"measurement": "efflux ratio at 3 µM", "setting": "ABCG2 [2]", "result": 34}, {"measurement": "Papp", "setting": "[3]", "result": 255, "unit": "uL/hr/cm2"}, {"measurement": "efflux ratio at 200 µM", "setting": "ABCG2 [4]", "result": 1}, {"measurement": "Papp", "setting": "[5]", "result": 121, "unit": "uL/hr/cm2"}, {"measurement": "Papp", "setting": "[6]", "result": 137, "unit": "uL/hr/cm2"}, {"measurement": "efflux ratio at 30 µM", "setting": "[7]", "result": 1.07}, {"measurement": "efflux ratio at 3 µM", "setting": "ABCG2 [8]", "result": 15}, {"measurement": "efflux ratio at 10 µM", "setting": "ABCG2 [9]", "result": 8.06}, {"measurement": "efflux ratio at 200 µM", "setting": "ABCG2 [10]", "result": 1.07}, {"measurement": "Papp", "setting": "[11]", "result": 67.6, "unit": "uL/hr/cm2"}, {"measurement": "efflux ratio at 10 µM", "setting": "[12]", "result": 1.06}, {"measurement": "efflux ratio at 30 µM", "setting": "ABCG2 [13]", "result": 1.63}, {"measurement": "Papp", "setting": "[14]", "result": 132, "unit": "uL/hr/cm2"}, {"measurement": "efflux ratio at 200 µM", "setting": "[15]", "result": 0.99}, {"measurement": "Papp", "setting": "[16]", "result": 118, "unit": "uL/hr/cm2"}]}]}
